Each structure is given as a SMILES string. The source made the active and inactive calls. The rule behind the calls is not given here. A value given as a limit tells only on which side of the number the result lay.

Assay [1] concerns MDA-MB-231. Put plainly: Cytotoxicity against human MDA-MB-231 cells after 5 days by SRB assay. Conditions: MDA-MB-231, 5 days.
A short description of assay [2]: Inhibition of NF-kappaB activation in human K562 cells. Format: cell-based. Summed up:
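K562 cells electroporated with 5 µg each of a 5× NF-κB-site firefly luciferase reporter and a Renilla phRG-TK plasmid per 2.5 × 10⁶ cells. After 24 h they were resuspended at 1 × 10⁶/ml in RPMI 1640 with 0.1% FCS. Cells were then incubated 30 min before a concentration series was added. Read-out by dual luciferase; IC₅₀ reported.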

The subject of assay [3] is MDA-MB-468. Put plainly: Cytotoxicity against human MDA-MB-468 cells after 5 days by SRB assay. Conditions: MDA-MB-468, 5 days. A general note: In SRB staining, fixed cells bind dye roughly in proportion to their protein.
Assay [4] relates to SK-BR-3. In words: Cytotoxicity against human SKBR3 cells after 5 days by SRB assay. The note with it: SK-BR-3, 5 days.
For assay [5], the system named is MDA-MB-231. In words: Induction of apoptosis in human MDA-MB-231 cells assessed as increase in number of apoptotic cells at 1 uM by FACScalibur flow cytometry. Format: functional, cell-based. An outline of the steps:
(§1)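 Cells seeded at 2 × 10⁵/well in DMEM/HamF12 with 5% FBS and antibiotics, then treated for 12, 18, 24 or 36 h against a 0.1% DMSO vehicle. Staining was Annexin-V-FLUOS/propidium iodide, read by flow cytometry, as apoptotic cells % of total. Mean ± SEM from three independent experiments in triplicate, two-way ANOVA with Bonferroni post-test.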
Background: A flow cytometer gives signals particle by particle.

Assay [6] concerns MDA-MB-231. Put plainly: Induction of apoptosis in human MDA-MB-231 cells assessed as increase in number of apoptotic cells at 2 uM by FACScalibur flow cytometry. Format: functional, cell-based. An outline of the steps: as §1
Assay [7] relates to MDA-MB-231. In words: Induction of apoptosis in human MDA-MB-231 cells assessed as increase in number of apoptotic cells at 2 to 3 uM after 36 hrs by FACScalibur flow cytometry. Format: functional.
The subject of assay [8] is MDA-MB-231. In words: Induction of apoptosis in human MDA-MB-231 cells assessed as increase in number of apoptotic cells at 2 to 3 uM after 18 hrs by FACScalibur flow cytometry. Format: functional.

For `O=C1/C(=C/c2cccnc2F)CCC/C1=C\c1cccnc1F`, in assay [1], the EC50 was found to be 3200 nM. The molecule also gave an IC50 in assay [2] of 3800 nM.

For `CN1C/C(=C\c2cccnc2)C(=O)/C(=C/c2cccnc2)C1`, the response in assay [1] was half-maximal at 2100 nM (EC50). In assay [2], this molecule returned an IC50 of 800 nM.

In assay [1], `Cn1cccc1/C=C1\CCC/C(=C\c2cccn2C)C1=O` registered an EC50 of more than 30000 nM. In assay [2], this molecule gave an IC50 of more than 200000 nM.

As to `COc1cc(/C=C2\CN(C)C/C(=C\c3cc(OC)c(OC)c(OC)c3)C2=O)cc(OC)c1OC`, the EC50 in assay [3] and in assay [1] was 300 nM throughout. The IC50 in assay [4] is 400 nM; in assay [2], 900 nM. In addition, the result in assay [5] was Active.

In the case of `CN1C/C(=C\c2ccncc2)C(=O)/C(=C/c2ccncc2)C1`, the EC50 was 500 nM in assay [3] and 800 nM in assay [1]. In addition, the IC50 in assay [4] is 600 nM; in assay [2], 1000 nM. Also, the outcome in assay [6] was Active.

As for `COc1cc(F)c(/C=C2\CN(C)C/C(=C\c3cc(OC)c(OC)cc3F)C2=O)cc1OC`, the EC50 in assay [1] turned out to be 3800 nM. For the same molecule, the IC50 in assay [2] stood at 4000 nM.

For `CN1C2CCC1/C(=C\c1ccncc1)C(=O)/C2=C/c1ccncc1`, the EC50 in assay [3] was 600 nM; in assay [1] it was 1100 nM. Further, the results for the IC50 in assay [4] and in assay [2] were 700 nM and 1500 nM, respectively.

As to `O=C1/C(=C/c2cccs2)CCC/C1=C\c1cccs1` [TENYLIDONE], the EC50 in assay [1] was more than 30000 nM. Moreover, the IC50 in assay [2] was more than 200000 nM.

The molecule `O=C1/C(=C/c2ccnc(F)c2)CCC/C1=C\c1ccnc(F)c1` showed an EC50 in assay [1] of 3300 nM. Moreover, the midpoint of inhibition in assay [2], the IC50, lay at 2200 nM.

On to `COc1cc(/C=C2\CCC/C(=C\c3ccc(O)c(OC)c3)C2=O)ccc1O` [CYCLOVALONE], for which the midpoint of the response in assay [1], the EC50, lay at 2600 nM. The molecule further showed an IC50 in assay [2] of 10000 nM.

The molecule `CN1C/C(=C\c2nccn2C)C(=O)/C(=C/c2nccn2C)C1` came in with an EC50 in assay [1] of more than 30000 nM. For the same molecule, in assay [2], the midpoint of inhibition, the IC50, lay at 47000 nM.

`COc1ccc(OC)c(/C=C2\CCC/C(=C\c3cc(OC)ccc3OC)C2=O)c1` came in with an EC50 in assay [1] of more than 10000 nM. Besides, the IC50 in assay [2] was more than 200000 nM.

In turn, `COc1cc(/C=C2\CCC/C(=C\c3cc(OC)c(OC)c(OC)c3)C2=O)cc(OC)c1OC` yielded an EC50 in assay [1] of more than 30000 nM.

As to `COc1cc(/C=C/C(=O)CC(=O)/C=C/c2ccc(O)c(OC)c2)ccc1O` [CURCUMIN], the EC50 in assay [3] turned out to be 9700 nM; in assay [1], 7600 nM. Further, the results for the IC50 in assay [4] and in assay [2] were 2400 nM and 15000 nM, respectively.

With `COc1ccc(OC)c(/C=C2\CN(C)C/C(=C\c3cc(OC)ccc3OC)C2=O)c1`, the EC50 in assay [3] and in assay [1] was 1100 nM each time. The IC50 in assay [4] worked out at 1100 nM; in assay [2], 6300 nM.

`CN1C/C(=C\c2cccs2)C(=O)/C(=C/c2cccs2)C1` came in with an EC50 in assay [1] of more than 30000 nM. In assay [2], this molecule yielded an IC50 of more than 200000 nM.

In the case of `CN1C2CCC1/C(=C\c1cccnc1)C(=O)/C2=C/c1cccnc1`, in assay [1], it took 12900 nM to reach a half-maximal effect (EC50). Also, the IC50 in assay [2] worked out at 4000 nM.

In assay [1], `Cn1ccnc1/C=C1\CCC/C(=C\c2nccn2C)C1=O` came in with an EC50 of 1900 nM. This molecule also yielded an IC50 in assay [2] of 48000 nM.

On to `O=C1/C(=C/c2ccncc2)CCC/C1=C\c1ccncc1`, for which the Activity in assay [7] was 40%; in assay [8], less than 20%. Moreover, the EC50 in assay [3] was found to be 1900 nM; in assay [1] it was 1100 nM. Further, the IC50 in assay [4] is 200 nM; in assay [2] it was 2500 nM.

In turn, `COc1cc(/C=C2/C(=O)/C(=C/c3cc(OC)c(OC)c(OC)c3)C3CCC2N3C)cc(OC)c1OC` had an EC50 in assay [1] of more than 30000 nM. Moreover, the half-inhibitory concentration (IC50) in assay [2] was more than 200000 nM.

In the case of `O=C1/C(=C/c2cccnc2)CC/C1=C\c1cccnc1`, the EC50 in assay [1] is 8600 nM. In addition, the IC50 in assay [2] worked out at 34000 nM.

Regarding `O=C1/C(=C/c2cccnc2)CCC/C1=C\c1cccnc1`, the Activity in assay [8] is less than 20%. Also, the EC50 in assay [1] was determined as 1500 nM. For the same molecule, the midpoint of inhibition in assay [2], the IC50, lay at 2500 nM.

As usually defined, the EC50 is the concentration at which the effect is half-maximal. Read a high EC50 as a less potent agent. What is called IC50 is the concentration at which inhibition is half-maximal. Lower therefore signals greater potency in that assay.
